# Legend:
# [1] = test system: CCl4-intoxicated Nep−/− mice; test: Captopril or losartan co-treatment of CCl4-intoxicated Nep−/− mice; format: in vivo, mouse; settings: losartan 5 mg/kg/day or captopril 4 mg/kg/day for four weeks, vs non-treated fibrotic Nep−/− mice, n = 6
# Summary of the method: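 Nep−/− mice (C57BL/6J background, male and female, 10–12 weeks) exposed to CCl4 at 1L/min three times weekly for four weeks, with phenobarbital 3.0 mg/kg/day in drinking water. Losartan or captopril co-treatment ran through the same four weeks. Sirius red-stained sections scored by morphometry; portal pressure recorded in mm Hg; hepatic Col1a1 mRNA by qPCR. Mean ± SEM.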
# [2] = test system: fibrotic WT (C57BL6/J) mice; test: Entresto study: oral treatment of fibrotic WT mice; format: in vivo, mouse; settings: oral 100 mg/kg for 14 days; fibrotic mice vs control
# Summary of the method: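 Male and female WT mice, 10–12 weeks, made fibrotic over 7 weeks by i.p. CCl4 plus either ethanol in drinking water or Western diet. Entresto tablet (49mg/51mg) crushed and resuspended in 0.9% NaCl; valsartan and sacubitril prepared the same way. Dosed orally for 14 days until sacrifice. Portal pressure measured at the end; hepatic Col1a1 mRNA also assessed. Mean ± SEM.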
# [3] = test system: primary mouse HSC (WT and Nep−/−); test: Western blot of ROCK, p-moesin and p-ERK in primary HSCs; format: cell-based; settings: NPY 1 nM, 24 h, compared with WT cells
# Summary of the method: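 Primary HSCs from WT and Nep−/− mice were cultured at least one week until fully activated. They were seeded at 300,000 cells/well in DMEM with 20% FBS, and buffers were free of Zn and EDTA. […] Protein was read by western blot with GAPDH as loading control.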
# primary Nep−/− HSCs = test: Determination of cellular cAMP; format: cell-based, mouse; settings: serum starved, full-length NPY 1 nM or mix of C-terminal fragments 30 μM, 30 min (methods), 24 h (Figure 4F), n = 3–4
# Summary of the method: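 HSCs isolated from WT and Nep−/− mice were cultured at least one week (fully activated) in DMEM/20% FBS with penicillin-streptomycin, in Zn- and EDTA-free buffers. […] Competitive cAMP ELISA, normalised to total protein; mean ± SEM.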
# WT mice = test: Intraperitoneal injection of NPYFL or its C-terminal fragments in WT mice; format: in vivo, mouse; settings: i.p., 72 hours, n = 6/group
# [4] = test system: primary mouse HSC (WT and Nep−/−); test: mRNA expression; format: cell-based; settings: NPY 1 nM, 24 h
# [5] = test system: primary HSCs from Nep−/− mice; test: Immunofluorescence and confocal microscopy of collagen I and αSMA; format: cell-based, mouse; settings: full-length NPY, 24 h
# Summary of the method: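 Primary Nep−/− HSCs, activated by at least one week of culture, were serum-starved 12 h. […] Cells were fixed in 4% paraformaldehyde and permeabilized with 1% Triton X-100, each 10 min at 37°C, then blocked 1 h in 1% BSA. Anti-collagen I (1:50) and anti-α-SMA (1:200) ran overnight at 4°C, secondaries (1:3000) 2 h, with DAPI counterstain. Confocal fluorescence was quantified from three independent experiments.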
# [6] = test system: primary mouse HSC (WT and Nep−/−); test: Collagen gel contraction assay; format: cell-based; settings: primary mouse HSCs on collagen gels, NPY 0–100 nM, 0–48 h; Nep−/− vs WT
# Summary of the method: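 Primary HSCs were isolated from WT and Nep−/− mice and cultured at least one week until fully activated. 1 × 10^4 cells were embedded in 1 mg/mL collagen gels, in triplicate per group. […] Gel area was tracked from images taken at fixed camera distance over time, as % of initial surface; mean ± SEM, n = 3–6.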
compound,measurement,setting,value
C[C@H](CS)C(=O)N1CCC[C@H]1C(=O)O [captopril],hepatic Col1a1 mRNA expression,[1],significantly reduced
same,portal pressure,[1],significantly reduced
CCCCc1nc(Cl)c(CO)n1Cc1ccc(-c2ccccc2-c2nn[nH]n2)cc1 [losartan],hepatic Col1a1 mRNA expression,[1],significantly reduced
same,portal pressure,[1],significantly reduced
CCOC(=O)[C@H](C)C[C@@H](Cc1ccc(-c2ccccc2)cc1)NC(=O)CCC(=O)O [sacubitril],"portal pressure, single components of Entresto",[2],Neither valsartan nor sacubitril were able to significantly reduce portal pressure
CCCCC(=O)N(Cc1ccc(-c2ccccc2-c2nnn[nH]2)cc1)[C@H](C(=O)O)C(C)C [valsartan],"portal pressure, single components of Entresto",[2],Neither valsartan nor sacubitril were able to significantly reduce portal pressure
Neuropeptide Y [NPY],ROCK protein and p-moesin expression (western blot),[3],increased further
same,cAMP measurements (pmol cAMP per mg of total protein),primary Nep−/− HSCs,reduction
same,hepatic Acta2 mRNA expression,WT mice,significantly induced
same,"hepatic mRNA expression of the main fibrotic markers, Col1a1 and Tgfβ1",WT mice,induced
same,portal pressure,WT mice,increase
same,Col1a1 mRNA level,[4]; Nep−/− HSCs,decreased
same,Tgfβ1 mRNA level,[4]; Nep−/− HSCs,decreased
same,Acta2 mRNA expression,"[4]; Nep−/− HSCs, compared with WT control",induced
same,Col1a1 mRNA level,[4]; WT HSCs,increased
same,Tgfβ1 mRNA level,[4]; WT HSCs,increased
same,αSMA expression (immunofluorescence),[5],increased
same,HSC contraction (decrease of gel surface),[6],induced more HSC contraction

# Source: paper PMC9989826 (Cell Reports, 2023)
